Measurements published in ChEMBL document CHEMBL3045866, “A novel family of insect-selective peptide neurotoxins targeting insect large-conductance calcium-activated K+ channels isolated from the venom of the theraphosid spider Eucratoscelus constrictus” (Mol Pharmacol, 2011).
Active and inactive are the calls of the source. No cut-off for these calls is given here. Bridge positions count the residues as written; N and C are the ends. Peptide text beside a SMILES is read from it.

Legend:
[1] = molecular target: Voltage-dependent calcium channel alpha-1 subunit (Blattella germanica) (UniProt O18323); experiment: Inhibition of mid-low voltage activated Cav channel in Periplaneta americana (American cockroach) DUM neurons assessed as effect on voltage-dependent activation at 330 nM measured at holding potential -90 mV depolarized to +70 mV with 10 mV increments after 10 min by whole cell patch clamp assay
Voltage-dependent calcium channel alpha-1 subunit (Blattella germanica), sequence (O18323 as listed by the source): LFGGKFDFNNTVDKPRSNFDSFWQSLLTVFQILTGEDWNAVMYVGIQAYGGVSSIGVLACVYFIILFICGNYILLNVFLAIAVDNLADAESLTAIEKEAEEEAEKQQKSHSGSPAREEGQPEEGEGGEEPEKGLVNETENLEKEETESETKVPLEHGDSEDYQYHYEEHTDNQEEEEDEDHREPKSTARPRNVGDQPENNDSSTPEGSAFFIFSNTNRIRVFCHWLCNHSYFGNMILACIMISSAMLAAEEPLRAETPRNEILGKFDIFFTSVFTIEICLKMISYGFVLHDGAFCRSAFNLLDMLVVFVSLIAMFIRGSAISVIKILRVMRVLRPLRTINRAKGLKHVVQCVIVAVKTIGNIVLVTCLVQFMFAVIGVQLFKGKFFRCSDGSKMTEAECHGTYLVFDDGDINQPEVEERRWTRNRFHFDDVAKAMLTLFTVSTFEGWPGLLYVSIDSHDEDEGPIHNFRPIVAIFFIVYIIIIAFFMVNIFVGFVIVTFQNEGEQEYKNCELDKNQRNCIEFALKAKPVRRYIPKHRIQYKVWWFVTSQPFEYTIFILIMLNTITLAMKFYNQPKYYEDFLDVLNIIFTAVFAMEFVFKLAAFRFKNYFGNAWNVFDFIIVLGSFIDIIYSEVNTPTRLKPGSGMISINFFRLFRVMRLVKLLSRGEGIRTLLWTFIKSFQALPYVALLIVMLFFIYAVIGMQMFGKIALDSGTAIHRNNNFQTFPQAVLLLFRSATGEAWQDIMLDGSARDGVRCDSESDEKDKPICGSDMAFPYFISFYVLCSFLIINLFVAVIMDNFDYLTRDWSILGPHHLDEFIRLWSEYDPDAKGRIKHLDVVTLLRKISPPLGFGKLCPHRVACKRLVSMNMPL
Summary of the method: (§1)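 Ba2+ currents through M-LVA and HVA Cav channels recorded by whole-cell clamp in cockroach DUM neurons at 20–23°C. Toxin applied for 10 min via a perfusion needle. Peak IBa measured relative to control. For activation, steps from Vh -90 mV to +70 mV in 10-mV increments at 0.1 Hz. P-P/4 leak subtraction; n = 3.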

[2] = molecular target: Voltage-dependent calcium channel alpha-1 subunit (Blattella germanica) (UniProt O18323); experiment: Inhibition of high voltage activated Cav channel in Periplaneta americana (American cockroach) DUM neurons assessed as effect on voltage-dependent activation at 330 nM measured at holding potential -90 mV depolarized to +70 mV with 10 mV increments after 10 min by whole cell patch clamp assay; summary of the method: as §1
[3] = molecular target: Voltage-gated sodium channel Nav1 alpha subunit (Periplaneta americana) (UniProt D0E0C1); experiment: Inhibition of Nav channel in Periplaneta americana (American cockroach) DUM neurons assessed as effect on voltage-dependent activation at 330 nM measured at holding potential -90 mV depolarised to +70 mV with 10 mV increments for 10 min by whole cell patch clamp assay
Voltage-gated sodium channel Nav1 alpha subunit (Periplaneta americana), sequence (D0E0C1 as listed by the source): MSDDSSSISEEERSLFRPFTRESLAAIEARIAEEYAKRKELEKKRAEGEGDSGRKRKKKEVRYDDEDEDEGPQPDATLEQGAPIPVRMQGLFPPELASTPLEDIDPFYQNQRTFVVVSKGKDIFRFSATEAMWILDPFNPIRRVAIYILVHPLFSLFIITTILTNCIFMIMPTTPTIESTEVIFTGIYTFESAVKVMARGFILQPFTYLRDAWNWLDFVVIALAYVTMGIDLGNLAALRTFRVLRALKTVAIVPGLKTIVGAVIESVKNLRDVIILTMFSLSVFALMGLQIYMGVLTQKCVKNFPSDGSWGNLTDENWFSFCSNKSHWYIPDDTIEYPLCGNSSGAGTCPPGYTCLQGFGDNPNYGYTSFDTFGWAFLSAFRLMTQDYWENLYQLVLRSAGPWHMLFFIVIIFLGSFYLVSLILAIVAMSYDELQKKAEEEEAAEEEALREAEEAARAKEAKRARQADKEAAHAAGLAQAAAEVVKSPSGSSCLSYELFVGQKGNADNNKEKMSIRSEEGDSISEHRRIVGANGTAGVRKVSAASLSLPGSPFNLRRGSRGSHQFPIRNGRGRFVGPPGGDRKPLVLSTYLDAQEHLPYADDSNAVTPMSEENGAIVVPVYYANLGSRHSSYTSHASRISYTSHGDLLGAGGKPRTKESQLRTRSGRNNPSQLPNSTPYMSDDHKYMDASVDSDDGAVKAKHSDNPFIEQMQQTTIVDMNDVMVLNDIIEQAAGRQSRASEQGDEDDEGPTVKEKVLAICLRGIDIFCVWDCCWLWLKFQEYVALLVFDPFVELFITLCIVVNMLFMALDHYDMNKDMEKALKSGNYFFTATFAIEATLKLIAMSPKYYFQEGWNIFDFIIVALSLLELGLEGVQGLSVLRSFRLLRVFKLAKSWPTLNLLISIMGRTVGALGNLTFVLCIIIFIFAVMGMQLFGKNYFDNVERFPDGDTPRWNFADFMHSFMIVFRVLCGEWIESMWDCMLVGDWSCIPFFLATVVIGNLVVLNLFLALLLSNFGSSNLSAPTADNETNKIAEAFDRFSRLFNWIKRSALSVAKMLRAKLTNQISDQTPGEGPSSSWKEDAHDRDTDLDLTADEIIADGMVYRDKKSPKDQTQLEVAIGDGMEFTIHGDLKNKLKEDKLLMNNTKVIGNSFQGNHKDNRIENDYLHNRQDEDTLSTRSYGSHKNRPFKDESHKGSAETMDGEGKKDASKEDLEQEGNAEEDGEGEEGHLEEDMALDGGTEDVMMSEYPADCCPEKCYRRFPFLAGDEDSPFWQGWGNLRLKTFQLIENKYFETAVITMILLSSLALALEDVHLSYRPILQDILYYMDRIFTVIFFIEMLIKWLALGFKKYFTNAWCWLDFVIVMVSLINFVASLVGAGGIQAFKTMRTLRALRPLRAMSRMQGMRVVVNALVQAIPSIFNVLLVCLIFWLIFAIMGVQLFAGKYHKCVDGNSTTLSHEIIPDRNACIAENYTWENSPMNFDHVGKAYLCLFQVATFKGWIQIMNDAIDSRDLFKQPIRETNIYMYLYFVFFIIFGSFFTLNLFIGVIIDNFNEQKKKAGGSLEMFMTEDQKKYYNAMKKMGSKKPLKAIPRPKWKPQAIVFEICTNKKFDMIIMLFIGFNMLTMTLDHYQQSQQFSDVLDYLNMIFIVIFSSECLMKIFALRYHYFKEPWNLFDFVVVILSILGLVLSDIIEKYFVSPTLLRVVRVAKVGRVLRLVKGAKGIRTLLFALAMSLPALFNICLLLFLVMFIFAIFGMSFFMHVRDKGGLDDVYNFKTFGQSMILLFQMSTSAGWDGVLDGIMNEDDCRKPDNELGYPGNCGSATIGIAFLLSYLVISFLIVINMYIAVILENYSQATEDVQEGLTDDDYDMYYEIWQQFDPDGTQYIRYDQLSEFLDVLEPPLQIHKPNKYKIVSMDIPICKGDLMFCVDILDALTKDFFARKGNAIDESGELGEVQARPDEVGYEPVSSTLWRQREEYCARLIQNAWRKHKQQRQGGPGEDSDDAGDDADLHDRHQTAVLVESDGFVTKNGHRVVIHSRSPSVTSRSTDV
Summary of the method: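 Whole-cell voltage clamp of TTX-sensitive Na+ current in DUM neurons isolated from adult cockroaches and kept no longer than 24 h at 30°C. Bath (mM): NaCl 80, CsCl 5, CaCl2 1.8, TEA-Cl 50, 4-AP 5, HEPES 10, NiCl2 0.1, CdCl2 1, pH 7.4. Vh -90 mV; test pulse to -10 mV, or steps to +70 mV in 10-mV increments at 0.1 Hz. P-P/4 leak subtraction; 20–23°C.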

Mus musculus [4] = experiment: Neurotoxicity against Mus musculus C57BL/6 (mouse) assessed as effect on behaviour at 500 pmol, icv; format: toxicity, organism-based; conditions: in vivo, icv_or_intrathecal
Summary of the method: (§2)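 Female C57BL/6 mice (~20 g) lightly anesthetized with diethylether. 5 µl of sample in BSA solution injected into the left cerebral ventricle. Posture, behavior and neurotoxic signs observed; n = 2.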

Mus musculus [5] = experiment: Neurotoxicity against Mus musculus C57BL/6 (mouse) assessed as effect on posture at 500 pmol, icv; format: toxicity, organism-based; conditions: in vivo, icv_or_intrathecal; summary of the method: as §2
Gryllus bimaculatus [6] = experiment: Neurotoxicity against third-instar nymph stage of Gryllus bimaculatus (cricket) assessed as mortality at 1.1 nmol/g measured at 15 min; format: functional, organism-based
Gryllus bimaculatus [7] = experiment: Neurotoxicity against third-instar nymph stage of Gryllus bimaculatus (cricket) assessed as paralysis at 1.1 nmol/g measured within 5 min; format: functional, organism-based
[8] = molecular target: Voltage-dependent calcium channel alpha-1 subunit (Blattella germanica) (UniProt O18323); experiment: (§3) Inhibition of voltage-gated calcium channel Cav-mediated late-sustained current in Periplaneta americana (American cockroach) DUM neurons assessed as effect on voltage-dependent activation at 6 nM measured at holding potential -80 mV in 10 mV increments depolarized to +40 mV after 10 min by whole cell patch clamp assay in presence of CdCl2
Summary of the method: (§4)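 BK(Ca) current in DUM neurons with 5 mM 4-AP in the bath. Toxin perfused for 10 min or to equilibrium; then 1 mM CdCl2 plus 30 nM ChTx added, and the residual current subtracted. 100-ms steps from Vh -80 mV to +30 mV, or to +40 mV in 10-mV increments for I–V. Peak (fast-transient) and 100-ms (late) amplitudes measured. IC50 from logistic fit; n = 3–6.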

[9] = molecular target: Voltage-dependent calcium channel alpha-1 subunit (Blattella germanica) (UniProt O18323); experiment: as §3, with “fast-transient” for “late-sustained”; summary of the method: as §4
[10] = molecular target: Voltage-dependent calcium channel alpha-1 subunit (Blattella germanica) (UniProt O18323); experiment: Inhibition of voltage-gated calcium channel Cav-mediated late-sustained current in Periplaneta americana (American cockroach) DUM neurons assessed as measured at holding potential -80 mV depolarized to +40 mV after 10 min by whole cell patch clamp assay in presence of CdCl2; summary of the method: as §4
[11] = molecular target: Voltage-dependent calcium channel alpha-1 subunit (Blattella germanica) (UniProt O18323); experiment: Inhibition of voltage-gated calcium channel Cav-mediated fast-transient current in Periplaneta americana (American cockroach) DUM neurons assessed as measured at holding potential -80 mV depolarized to +40 mV after 10 min by whole cell patch clamp assay in presence of CdCl2; summary of the method: as §4
[12] = Reversible inhibition of Potassium channel Kv in Periplaneta americana (American cockroach) DUM neurons at 330 nM measured at holding potential -90 mV depolarized to +30 mV after 10 min by whole cell patch clamp assay relative to control
[13] = Inhibition of transient A type potassium channel IK(A) in Periplaneta americana (American cockroach) DUM neurons at 330 nM measured at holding potential -90 mV depolarized to +30 mV after 10 min by whole cell patch clamp assay in presence of CdCl2 and ChTx
[14] = Inhibition of delayed rectifier potassium channel IK(DR) in Periplaneta americana (American cockroach) DUM neurons at 330 nM measured at holding potential -90 mV depolarized to +30 mV after 10 min by whole cell voltage clamp assay in presence of CdCl2 and ChTx relative to control
[15] = Inhibition of transient A type potassium channel IK(A) in Periplaneta americana (American cockroach) DUM neurons assessed as effect on voltage-dependent activation at 330 nM measured at holding potential -90 mV depolarized to +40 mV with 100 ms increments after 10 min by whole cell patch clamp …
[16] = Inhibition of delayed rectifier potassium channel IK(DR) in Periplaneta americana (American cockroach) DUM neurons assessed as effect on voltage-dependent activation at 330 nM measured at holding potential -90 mV depolarized to +40 mV with 100 ms increments after 10 min by whole cell voltage clamp …
[17] = molecular target: Voltage-gated sodium channel Nav1 alpha subunit (Periplaneta americana) (UniProt D0E0C1); conditions: 300 nM

| Structure (SMILES) | inhibition [1] | inhibition [2] | inhibition [3] | Activity (Mus musculus [4]) | Activity (Mus musculus [5]) | Activity (Gryllus bimaculatus [6]) | Activity (Gryllus bimaculatus [7]) | inhibition [8] | inhibition [9] | inhibition [10] | inhibition [11] | inhibition [12] | inhibition [13] | inhibition [14] [%] | inhibition [15] | inhibition [16] | inhibition [17] |
| --- | --- | --- | --- | --- | --- | --- | --- | --- | --- | --- | --- | --- | --- | --- | --- | --- | --- |
| CSCC[C@@H]1NC(=O)[C@H](CC(=O)O)NC(=O)[C@H](CCC(=O)O)NC(=O)[C@@H]2CSSC[C@H](NC(=O)[C@@H](N)Cc3ccc(O)cc3)C(=O)N[C@@H](CCC(N)=O)C(=O)N[C@@H](CCCCN)C(=O)N[C@@H](Cc3ccccc3)C(=O)N[C@@H](CC(C)C)C(=O)N[C@@H](Cc3c[nH]c4ccccc34)C(=O)N[C@@H]([C@@H](C)O)C(=O)N[C@H]3CSSC[C@H](NC(=O)[C@H](C(C)C)NC1=O)C(=O)N[C@@H](CCC(=O)O)C(=O)N[C@@H](CC(C)C)C(=O)N[C@@H](Cc1c[nH]c4ccccc14)C(=O)N[C@H](C(=O)N[C@@H](CCCCN)C(=O)N[C@@H](CC(C)C)C(=O)N[C@@H](CCC(=O)O)C(=O)N[C@@H](CCCCN)C(=O)O)CSSC[C@H](NC(=O)[C@H](CCCCN)NC(=O)[C@H](CCCNC(=N)N)NC(=O)[C@H](CCC(=O)O)NC(=O)[C@H]([C@@H](C)O)NC(=O)[C@H](CC(=O)O)NC3=O)C(=O)N2 (H-YCQKFLWTCDTERKCCEDMVCELWCKLEK-OH; disulfide 2-16, 9-21, 15-25) | inactive | inactive | inactive | Non-toxic | Non-toxic | Active | Active | inactive | inactive | Dose-dependent effect | Dose-dependent effect | Active | Active | 31 | inactive | inactive | – |
| NC1=N[C@H](O)[C@H]2[C@H]3O[C@]4(O)O[C@@H]([C@@H](O)[C@@]2(N1)[C@@H]4O)[C@]3(O)CO | – | – | – | – | – | – | – | – | – | – | – | – | – | – | – | – | Active |
